These results are taken from article PMC3114641 (ACS medicinal chemistry letters, 2011).

Each structure is given as a SMILES string. Like-named read-outs stand apart in the source and are kept apart here.

In assay [1] the target is T1, chicken riboflavin binding protein (RfBP) (Gallus gallus, UniProt P02752).
T1 sequence (P02752 18-238): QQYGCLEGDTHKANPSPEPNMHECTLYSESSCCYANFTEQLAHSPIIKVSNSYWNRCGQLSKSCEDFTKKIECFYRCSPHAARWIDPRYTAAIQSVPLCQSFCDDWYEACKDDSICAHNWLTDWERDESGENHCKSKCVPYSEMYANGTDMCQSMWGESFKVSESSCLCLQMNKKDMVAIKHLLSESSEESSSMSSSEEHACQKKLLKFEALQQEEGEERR
Briefly: Isothermal titration calorimetry. The note with it: ITC; for KD: KD = 1/KA. A general note: ITC needs no label: the signal is the heat of the interaction.

Assay [2] has as its target T2, RfBP (Gallus gallus, UniProt P02752).
T2 sequence (P02752 18-238): T1 sequence (P02752 18-238)
The experiment in a line: SPR solution competition: inhibition of RfBP adsorption to RF. The assay is classed as binding, chicken.

Assay [3] addresses RfBP. The note with it: fluorescence quenching, cited from earlier work.
The target of assay [4] is T2, RfBP. The experiment in a line: SPR direct binding of RfBP to ligand 1 immobilized on CM5 sensor chip. Also noted: species or system chicken. The procedure, abridged:
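Chicken RfBP was injected at 33.0 to 3.70 μM in HBS-EP buffer (pH 7.4) over a CM5 chip with an immobilized riboflavin-linker conjugate. Sensorgrams were fitted globally to a 1:1 Langmuir model to give kon and koff, and KD was derived from these kinetics. KD was also obtained by Scatchard analysis of bound RfBP against RfBP concentration.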

Where [5] appears, read: PBS pH 7.4, 25°C, calculated estimate.
Where [6] appears, read: PBS pH 7.4, 25°C, calculated estimate (Table 2).
Where [7] appears, read: 0.1M NaAc pH 4.0, 25°C, calculated estimate.
Setting [8] is: 0.1M Phosphate pH 7.4, 25°C, calculated estimate.
[9] abbreviates: 0.1M Tris pH 9.0, 25°C, calculated estimate.

In the case of `CN(C)CCCN1c2ccccc2Sc2ccc(Cl)cc21` [Chlorpromazine, chlorpromazine], the “binding affinity towards the RfBP” value in assay [1] is reported as “no binding affinity”. Moreover, in assay [1] (PBS pH 7.4, 25°C), the KD result is reported as “No Binding Observed”.
Consider `Cc1cc2nc3c(=O)[nH]c(=O)nc-3n(C)c2cc1C` [Lumiflavin, lumiflavin], for which, in assay [1] (PBS pH 7.4, 25°C), the “n (binding stoichiometry)” value came to 1.08 ±0.07 and the ΔH is -11.5 ± 1.72 kcal/mol. Moreover, the ΔG in assay [1] (setting [5]) was -9.85 kcal/mol. Further, in assay [1] (setting [6]), the ΔS is −0.02 kJ mol^−1 K^−1.
Regarding `OCCN1CCN(CCCN2c3ccccc3Sc3ccc(Cl)cc32)CC1` [Perphenazine, perphenazine], the “binding affinity towards the RfBP” value in assay [1] is recorded as “no binding affinity”. The KD result in assay [1] (PBS pH 7.4, 25°C) is “No Binding Observed”.
Usually Kd stands for the free concentration of one partner at which half of the binding sites on the other are occupied at equilibrium, for simple one-to-one binding. With `Cc1cc2nc3c(=O)[nH]c(=O)nc-3n(C[C@H](O)[C@H](O)[C@H](O)CO)c2cc1C` [RF, riboflavin], the “inhibitory activity, fold more potent than N(3) derivative 1” value on RfBP [2] (SPR Ki comparison) is “approximately 7 fold”. In addition, the “n (binding stoichiometry)” value in assay [1] (0.1M NaAc pH 4.0, 25°C) was 0.70±0.04; in assay [1] (0.1M Phosphate pH 7.4, 25°C), 0.81±0.03; in assay [1] (0.1M Tris pH 9.0, 25°C), 0.82±0.03; in assay [1] (PBS pH 7.4, 25°C) it was 0.78±0.02. The ΔH in assay [1] (0.1M NaAc pH 4.0, 25°C) is -24.07 ± 2.49 kcal/mol; in assay [1] (0.1M Phosphate pH 7.4, 25°C), -19.6 ± 1.36 kcal/mol; in assay [1] (0.1M Tris pH 9.0, 25°C) it was -23.7 ± 2.15 kcal/mol; in assay [1] (PBS pH 7.4, 25°C) it was -21.8 ± 1.36 kcal/mol. Also, the ΔG was -9.99 kcal/mol in assay [1] (setting [7]), -11.1 kcal/mol in assay [1] (setting [8]), -10.2 kcal/mol in assay [1] (setting [9]) and -11.4 kcal/mol in assay [1] (setting [5]). Also, the ΔS was -0.0478 kcal/mol in assay [1] (setting [7]); -0.0287 kcal/mol in assay [1] (setting [8]); -0.0454 kcal/mol in assay [1] (setting [9]); -0.0359 kcal/mol in assay [1] (PBS pH 7.4, 25°C, calculated estimate (Table 1)); −0.15 kJ mol^−1 K^−1 in assay [1] (setting [6]). Besides, the results for the dissociation constant (Kd) on RfBP [3] (0.01M phosphate buffer) and on RfBP [3] (0.1 M phosphate buffer) were 1.3 nM and 2 nM, respectively.
As a reminder, the koff is a measure of how fast the partners let go of each other. The low end stands for slow dissociation, the high end for fast dissociation. One may read the kon as the rate constant with which the complex forms. Consider `Cc1cc2nc3c(=O)n(CC(=O)NCCCN)c(=O)nc-3n(C[C@H](O)[C@H](O)[C@H](O)CO)c2cc1C` [compound 1], for which the “inhibition of RfBP adsorption to the surface” value on RfBP [2] (RfBP 11.1 µM, ligand concentrations above ~500 µM) is “approximately 90%”. At RfBP [4], this compound gave a dissociation constant (Kd) of 14500 nM, an off-rate (koff) of 0.00149 s⁻¹ and a kon of 103 M⁻¹ s⁻¹.
